Here are results for nine compounds from ChEMBL document CHEMBL2321778, “GC-targeted C8-linked pyrrolobenzodiazepine-biaryl conjugates with femtomolar in vitro cytotoxicity and in vivo antitumor activity in mouse models” (J Med Chem, 2013).

The nature of experiment [1]: Binding affinity to GC-rich FAM-GCGCAGATTTTCTGCGC-TAMRA DNA (unknown origin) assessed as change in melting temperature at 1 uM by FRET assay. The method in brief: (§1)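 Fam/Tamra-labelled hairpins, 400 nM in 50 mM potassium cacodylate pH 7.4, annealed at 85 °C for 5 min, cooled over 5 h, then mixed 1:1 with ligand diluted from DMSO stock; ligand 1 μM, 24 h incubation. Fluorescence (excitation 450−495, emission 515−545 nm) read every 0.5 °C from 30−100 °C; Tm from first-derivative maximum of smoothed curves, ΔTm versus blank.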

Experiment [2] is described as follows: Binding affinity to AT-rich FAM-TATAAGATTTTCTTATA-TAMRA DNA (unknown origin) assessed as change in melting temperature at 1 uM by FRET assay. The method in brief:
as §1

Experiment [3] in a line: Selectivity ratio of deltaTm for GC-rich FAM-GCGCAGATTTTCTGCGC-TAMRA DNA (unknown origin) to deltaTm for AT-rich FAM-TATAAGATTTTCTTATA-TAMRA DNA (unknown origin). The method in brief: as §1
Experiment [4] deals with A-431. The experiment is described as follows: Cytotoxicity against human A431 cells after 96 hrs by MTT assay. Format: functional, cell-based. The conditions noted are these: A-431, 96 h. The procedure, abridged:
(§2)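 Adherent cells were grown at 37 °C in 5% CO2 in DMEM or MEM with 10% FBS, L-glutamine, nonessential amino acids and hydrocortisone, then seeded to 30–40% confluence. Compounds were dissolved in water at up to 100 μM, serially diluted tenfold and added for 96 h of continuous exposure. MTT absorbance was read at 570 nm, and IC50 was taken from dose–response analysis.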
(In general: Tetrazolium dyes change colour on reduction, which living cells bring about.)

For experiment [5], the system named is A549. Kind of experiment: Cytotoxicity against human A549 cells after 96 hrs by MTT assay. Format: functional, cell-based. As to conditions: A549, 96 h. The procedure, abridged:
as §2

The test system of experiment [6] is WI-38. Kind of experiment: Cytotoxicity against human WI38 cells after 96 hrs by MTT assay. It counts as cell-based. The conditions noted are these: WI-38, 96 h. The method in brief:
as §2

The test system of experiment [7] is MCF7. Kind of experiment: Cytotoxicity against human MCF7 cells after 96 hrs by MTT assay. It counts as functional, cell-based. The conditions noted are these: MCF7, 96 h. The method in brief:
as §2

The test system of experiment [8] is MDA-MB-231. Kind of experiment: Cytotoxicity against human MDA-MB-231 cells after 96 hrs by MTT assay. Format: functional, cell-based. As to conditions: MDA-MB-231, 96 h. The method in brief: as §2
The test system of experiment [9] is MIA PaCa-2. The experiment is described as follows: Cytotoxicity against human MIAPaCa2 cells after 96 hrs by MTT assay. As to conditions: MIA PaCa-2, 96 h. Format: functional, cell-based. The procedure, abridged: as §2
A short description of experiment [10]: Cytotoxicity against human primary CLL cells after 96 hrs by annexin V/propidium iodide staining-based FACS flow cytometric analysis. It counts as functional, cell-based. The procedure, abridged: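 Freshly isolated peripheral blood CLL cells at 1 × 10^6/mL were cultured in RPMI with penicillin, streptomycin and 10% FCS at 37 °C in 5% CO2. Serial dilutions of compound from DMSO stocks were added, with drug-free control cultures. Apoptosis was measured by annexin V/propidium iodide flow cytometry, in duplicate. LD50 came from sigmoidal curves of log concentration against percentage apoptosis.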
(Flow cytometry measures light scatter and fluorescence of single cells or particles in a stream.)

The subject of experiment [11] is A2780. Kind of experiment: Cytotoxicity against human A2780 cells after 96 hrs by MTT assay. The conditions noted are these: A2780, 96 h. It counts as functional, cell-based. The procedure, abridged: as §2
Experiment [12] can be described thus: Binding affinity to GC-rich GCGC-AGA-TTT-TCT-GCGC DNA (unknown origin) after 5 mins by HPLC-MS analysis (reference value: 12 %).
A short description of experiment [13]: Binding affinity to AT-rich TATA-AGA-TTT-TCT-TATA DNA (unknown origin) after 5 mins by HPLC-MS analysis (reference value: 70 %).

In the case of `CCOC(=O)c1nc(NC(=O)c2cc(-c3ccc(NC(=O)CCCOc4cc5c(cc4OC)C(=O)N4CCC[C@H]4C=N5)cc3)cn2C)cn1C`, the ΔTm – broadly, the change in melting temperature against a reference sample – in experiment [1] stood at 2.8 °C; in experiment [2], 0.5 °C. The Ratio in experiment [3] stood at 5.6. Further, the IC50 (usually the concentration at which inhibition is half-maximal) in experiment [4] came to 0.19 nM; in experiment [5] it was 0.47 nM; in experiment [6], 1240 nM; in [7], 0.37 nM; in experiment [8], 0.45 nM; in [9], 0.11 nM. For the same compound, the IC50 was 3 nM in experiment [10] and 0.15 nM in [11].
In the case of `COC(=O)c1cc(-c2ccc(NC(=O)c3cc(-c4ccc(NC(=O)CCCOc5cc6c(cc5OC)C(=O)N5CCC[C@H]5C=N6)cc4)cn3C)cc2)cn1C`, the ΔTm in [1] was 3.6 °C; in experiment [2] it was 0.8 °C. In addition, the Ratio in [3] is 3.6. The IC50 in experiment [4] is 2.91 nM; in experiment [5], 0.54 nM; in experiment [6], 159 nM; in [7] it was 0.9 nM; in experiment [8] it was 0.46 nM; in experiment [9], 0.35 nM. Further, the IC50 was 4.7 nM in experiment [10] and 0.56 nM in experiment [11].
On to `COC(=O)c1cc(NC(=O)c2cc(-c3ccc(NC(=O)CCCOc4cc5c(cc4OC)C(=O)N4CCC[C@H]4C=N5)cc3)cn2C)cn1C`, for which the ΔTm in experiment [1] amounted to 3.1 °C; in [2], 2.1 °C. For the same compound, the Ratio in experiment [3] came to 1.48. Also, the IC50 came out at 4.6 nM in experiment [4]; 0.019 nM in experiment [5]; 426 nM in experiment [6]; 1.7 nM in experiment [7]; 2.7 nM in experiment [8]; 0.34 nM in experiment [9]. Besides, the results for the IC50 in [10] and in [11] were 2.1 nM and 0.96 nM, respectively.
For the compound `COC(=O)c1cc(-c2ccc(N)cc2)cn1C`, the IC50 in experiment [4], in [5], in [6], in [7], in experiment [8] and in experiment [9] was more than 20000 nM each time. In addition, the IC50 in experiment [10] and in experiment [11] was more than 20000 nM each time.
Turning to `COC(=O)c1cc(-c2ccc(NC(=O)CCCOc3cc4c(cc3OC)C(=O)N3CCC[C@H]3C=N4)cc2)cn1C`, the results for the ΔTm in experiment [1] and in [2] were 3.9 °C and 0.3 °C, respectively. In addition, the figures for the Activity in experiment [12] and in [13] were 67% and 3%, respectively. Also, in experiment [3], the Ratio was 13. The IC50 in experiment [4] is 2.31 nM; in [5], 7.5 nM; in experiment [6], 160 nM; in [7], 1.91 nM; in [8], 2.11 nM; in experiment [9], 1.2 nM. Besides, the IC50 in experiment [10] is 6.2 nM; in experiment [11] it was 1.87 nM.
Regarding `COc1cc2c(cc1OCCCC(=O)O)N=C[C@@H]1CCCN1C2=O`, the ΔTm in experiment [1] is 0.2 °C; in experiment [2], 0.4 °C. In addition, the Ratio in experiment [3] was 0.5. The IC50 in experiment [4] was 1090 nM; in experiment [5] it was 1500 nM; in experiment [6], 4660 nM; in experiment [7], 702 nM; in experiment [8], 1670 nM; in [9], 1560 nM. Also, the results for the IC50 in [10] and in experiment [11] were more than 20000 nM and 3760 nM, respectively.
`COC(=O)c1cc(NC(=O)c2cc(NC(=O)CCCOc3cc4c(cc3OC)C(=O)N3CCC[C@H]3C=N4)cn2C)cn1C`: the ΔTm in experiment [1] turned out to be 1.1 °C; in experiment [2], 7.4 °C. Also, the values for the Activity in experiment [12] and in [13] were 12% and 70%, respectively. Further, the Ratio in experiment [3] was determined as 0.15. Further, the IC50 in [4] is 0.55 nM; in [5] it was 6.1 nM; in [6] it was 41.3 nM; in experiment [7], 0.32 nM; in experiment [8], 0.12 nM; in experiment [9], 2.4 nM. Besides, the IC50 in experiment [10] turned out to be 1.3 nM; in [11] it was 0.57 nM.
For the compound `COC(=O)c1nc(NC(=O)c2cc(NC(=O)c3cc(-c4ccc(NC(=O)CCCOc5cc6c(cc5OC)C(=O)N5CCC[C@H]5C=N6)cc4)cn3C)cn2C)cn1C`, the ΔTm in experiment [1] was 5.8 °C; in experiment [2] it was 3.4 °C. Further, the Ratio in experiment [3] worked out at 1.7. The IC50 was determined as 0.064 nM in experiment [4]; 0.45 nM in [5]; 65.6 nM in [6]; 0.075 nM in experiment [7]; 0.015 nM in experiment [8]; 0.25 nM in experiment [9]. For the same compound, the IC50 is 0.037 nM in experiment [10] and more than 20000 nM in [11].
Consider `COC(=O)c1cc(NC(=O)c2cc(NC(=O)c3cc(-c4ccc(NC(=O)CCCOc5cc6c(cc5OC)C(=O)N5CCC[C@H]5C=N6)cc4)cn3C)cn2C)cn1C`, for which the ΔTm is 4.3 °C in experiment [1] and 3.2 °C in [2]. The Ratio in experiment [3] came to 1.34. Further, the IC50 in experiment [4] was determined as 0.86 nM; in experiment [5], 2.3 nM; in experiment [6] it was 41.3 nM; in [7], 0.31 nM; in [8], 0.59 nM; in experiment [9] it was 0.31 nM. For the same compound, the IC50 was determined as 0.96 nM in [10] and 0.24 nM in experiment [11].
